Experimental findings from ChEMBL document CHEMBL3526046, “The role of aldehyde oxidase and xanthine oxidase in the biotransformation of a novel negative allosteric modulator of metabotropic glutamate receptor subtype 5” (Drug Metab Dispos, 2012) are described below.

SMILES strings stand for the structures. Some results are limits rather than exact numbers.

Broadly, the half-life is the time in which the quantity being followed falls by half. Broadly, the IC50 is the concentration that inhibits the measured activity by half. Broadly, the clearance is the rate of elimination divided by the concentration.

The nature of series [1]: Drug level in Sprague-Dawley rat hepatic S9 fraction treated with 25 uM VU0409106 by LC-UV-MS analysis. The class given is ADME, tissue-based, Liver. In short, it runs like this:
(§1)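 Hepatic S9 (5 mg/ml) in 0.1 M potassium phosphate pH 7.4 with 3 mM MgCl2 and 25 µM substrate, 37°C, 1 h under ambient oxygen; NADPH (2 mM) added in select runs. Reactions started by adding substrate. Protein precipitated with 2 volumes MeCN and the supernatant dried under nitrogen, reconstituted in 85:15 10 mM ammonium formate (pH 4.1)-MeCN, then analysed by LC-MS.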

Series [2] can be described thus: Drug level in Sprague-Dawley rat hepatic S9 fraction treated with 3-fluoro-N-(4-methylthiazol-2-yl)-5-(6-oxo-1,6-dihydropyrimidin-5-yloxy)benzamide by LC-MS/MS analysis in presence of 100 uM allopurinol xanthine oxidase inhibitor. Format: ADME, tissue-based, Liver.
The nature of series [3]: Drug level in human hepatic S9 fraction treated with 25 uM VU0409106 by LC-UV-MS analysis. The class given is ADME, tissue-based, Liver. In short, it runs like this: as §1
For series [4], the system named is Plasma. The series can be described thus: Retention time in Sprague-Dawley rat plasma treated with 56.6 mg/kg, ip VU0409106 single dose. Set-up: dose 56.6 mg/kg, route intraperitoneal. The conditions noted are these: in vivo. Format: ADME, organism-based. In short, it runs like this: (§2)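 Male Sprague-Dawley rats given a single intraperitoneal dose of 56.6 mg/kg. Plasma extracted with 2 volumes acetonitrile and centrifuged; metabolites profiled by LC-MS/MS.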

For series [5], the system named is Plasma. The series can be described thus: Drug level in Sprague-Dawley rat plasma treated with 56.6 mg/kg, ip VU0409106 single dose by LC-MS/MS analysis. Format: ADME, organism-based. Set-up: dose 56.6 mg/kg, route intraperitoneal. As to conditions: in vivo. In short, it runs like this:
as §2

Series [6] is described as follows: Drug level in cynomolgus monkey hepatic S9 fraction treated with 25 uM VU0409106 by LC-UV-MS analysis. The class given is ADME, tissue-based, Macaca fascicularis, Liver. In short, it runs like this:
as §1

Series [7] is described as follows: Drug level in Sprague-Dawley rat hepatic S9 fraction treated with 25 uM VU0409106 by LC-MS/MS analysis in presence of 100 uM allopurinol xanthine oxidase inhibitor. Format: ADME, tissue-based, Liver. A digest of the protocol: as §1
Series [8] deals with Hepatocyte. The series can be described thus: Drug level in Sprague-Dawley rat cryopreserved hepatocytes treated with 25 uM VU0409106 by LC-UV-MS analysis. The class given is ADME, cell-based.
A short description of series [9]: Intrinsic clearance in Sprague-Dawley rat hepatic cytosol at 1 uM. The class given is ADME, tissue-based, Liver. A digest of the protocol:
(§3)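 Substrate depletion at 1 µM in 0.1 M potassium phosphate pH 7.4, S9 2.5 mg/ml or cytosol 1 mg/ml, ± NADPH 1 mM, 37°C. Sampled at 0, 3, 7, 15, 25 and 45 min, quenched in cold MeCN with internal standard, analysed by LC-MS/MS in triplicate. CLint scaled using 120.7 mg S9 or 80.7 mg cytosol protein.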

Series [10] is described as follows: Intrinsic clearance in human cryopreserved hepatocytes at 1 uM. Format: ADME, cell-based, Hepatocyte. In short, it runs like this: (§4)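 Hepatocyte depletion assay at 2 × 10^6 cells/ml, 37°C, ambient oxygen. Aliquots taken at 0, 15, 30, 60 and 120 min, quenched in ice-cold MeCN containing internal standard, analysed by LC-MS/MS in triplicate. Intrinsic clearance estimated by the substrate depletion method.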

Series [11] can be described thus: Effective half life in Sprague-Dawley rat at 1 mg/kg, iv administered as single dose. Format: ADME, organism-based. As to conditions: in vivo. Set-up: dose 1 mg/kg, route intravenous. A digest of the protocol: (§5)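 Cannulated male Sprague-Dawley rats dosed at 1 mg/kg through a jugular catheter in 10% ethanol/70% PEG400/20% saline. Carotid blood drawn at 0.033 to 24 h into chilled EDTA tubes; plasma stored at -80°C. Parameters derived by noncompartmental analysis.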

Series [12] can be described thus: Intrinsic clearance in Sprague-Dawley rat hepatic S9 fraction at 1 uM in presence of NADPH. The class given is ADME, tissue-based, Liver. A digest of the protocol: as §3
The test system of series [13] is Plasma. Put plainly: Drug metabolism in Sprague-Dawley rat plasma assessed as hydroxylated pyrimidine metabolite formation at 56.6 mg/kg, ip single dose by LC-MS/MS analysis. Format: ADME, organism-based. Set-up: dose 56.6 mg/kg, route intraperitoneal. As to conditions: in vivo. In short, it runs like this: as §2
Series [14] in a line: Drug metabolism in Sprague-Dawley rat cryopreserved hepatocytes assessed as hydroxylated pyrimidine metabolite formation at 25 uM by LC-MS/MS analysis in presence of 1-ABT pan-450 inactivator. Format: ADME, cell-based, Hepatocyte. A digest of the protocol:
(§6)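 Pooled cryopreserved hepatocytes (2 × 10^6 cells/ml) in Krebs-Henseleit buffer, 25 µM substrate, 37°C for 4 h. Rat donors were 14 males, cynomolgus 4 males, human 20 mixed gender. Cells precipitated with 2 volumes MeCN, centrifuged at 4°C; supernatant dried under nitrogen, reconstituted in 15% aqueous MeCN for LC-MS.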

Series [15] in a line: Drug metabolism in cynomolgus monkey hepatic S9 fraction assessed as 3-(2,4-dioxo-1,2,3,4-tetrahydropyrimidin-5-yloxy)-5-fluoro-N-(thiazol-2-yl)benzamide at 1 uM by LC-MS/MS analysis. As to conditions: s9, 1 µM. The class given is ADME, Macaca fascicularis, Liver.
Series [16] in a line: Drug metabolism in human cryopreserved hepatocytes assessed as 3-(2,4-dioxo-1,2,3,4-tetrahydropyrimidin-5-yloxy)-5-fluoro-N-(thiazol-2-yl)benzamide at 25 uM by LC-MS/MS analysis. The class given is ADME, cell-based, Hepatocyte. A digest of the protocol: as §6
Series [17] in a line: Drug metabolism in human cryopreserved hepatocytes assessed as hydroxylated pyrimidine metabolite formation at 25 uM by LC-MS/MS analysis in presence of 1-ABT pan-450 inactivator. Format: ADME, cell-based, Hepatocyte. In short, it runs like this: as §6
Series [18] can be described thus: Intrinsic clearance in cynomolgus monkey hepatic S9 fraction at 1 uM. The class given is ADME, tissue-based, Macaca fascicularis, Liver. In short, it runs like this: as §3
A short description of series [19]: Intrinsic clearance in cynomolgus monkey cryopreserved hepatocytes at 1 uM. Format: ADME, cell-based, Macaca fascicularis, Hepatocyte. A digest of the protocol:
as §4

Series [20] in a line: Inhibition of group 2 mGluR (unknown origin). Set-up: species or system Homo sapiens.
The nature of series [21]: Volume of distribution at steady state in Sprague-Dawley rat at 1 mg/kg, iv administered as single dose. The class given is ADME, organism-based. Set-up: dose 1 mg/kg, route intravenous. The conditions noted are these: in vivo, read-out: Vdss. A digest of the protocol:
as §5

Series [22] is described as follows: Intrinsic clearance in human hepatic cytosol at 1 uM. The class given is ADME, tissue-based, Liver. A digest of the protocol: as §3
Series [23] in a line: Intrinsic clearance in human hepatic S9 fraction at 1 uM in presence of NADPH. Format: ADME, tissue-based, Liver. A digest of the protocol:
as §3

The nature of series [24]: Intrinsic clearance in Sprague-Dawley rat cryopreserved hepatocytes at 1 uM. The class given is ADME, cell-based, Hepatocyte. In short, it runs like this: as §4
Series [25] in a line: Drug metabolism in human hepatic S9 fraction assessed as 3-(2,4-dioxo-1,2,3,4-tetrahydropyrimidin-5-yloxy)-5-fluoro-N-(thiazol-2-yl)benzamide at 1 uM by LC-MS/MS analysis. The class given is ADME, Liver. As to conditions: s9, 1 µM.
Series [26] is described as follows: Plasma clearance in cynomolgus monkey at 1 mg/kg, iv administered as single dose. Format: ADME, organism-based, Macaca fascicularis. Set-up: dose 1 mg/kg, route intravenous. In short, it runs like this: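 Male cynomolgus monkeys (n = 2, about 3 kg) given 1 mg/kg i.v. via the saphenous vein in 10% ethanol/60% PEG400/30% isotonic saline. Femoral blood sampled from 0.033 to 24 h into chilled EDTA tubes; plasma kept at -80°C.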

The nature of series [27]: Intrinsic clearance in Sprague-Dawley rat hepatic S9 fraction at 1 uM. The class given is ADME, tissue-based, Liver. In short, it runs like this: as §3
Series [28] is described as follows: Plasma clearance in Sprague-Dawley rat at 1 mg/kg, iv administered as single dose. The class given is ADME, organism-based. Set-up: dose 1 mg/kg, route intravenous. In short, it runs like this: as §5
Series [29] can be described thus: Drug metabolism in Sprague-Dawley rat cryopreserved hepatocytes assessed as hydroxylated thiazole metabolite formation at 25 uM by LC-MS/MS analysis in presence of 1-ABT pan-450 inactivator. Format: ADME, cell-based, Hepatocyte. In short, it runs like this:
as §6

The nature of series [30]: Drug metabolism in cynomolgus monkey hepatic S9 fraction assessed as 3-fluoro-N-(4-methylthiazol-2-yl)-5-(6-oxo-1,6-dihydropyrimidin-5-yloxy)benzamide at 1 uM by LC-MS/MS analysis. Format: ADME, Macaca fascicularis, Liver. The conditions noted are these: s9, 1 µM.
Series [31] can be described thus: Drug metabolism in Sprague-Dawley rat hepatic S9 fraction assessed as 3-(2,4-dioxo-1,2,3,4-tetrahydropyrimidin-5-yloxy)-5-fluoro-N-(thiazol-2-yl)benzamide at 25 uM by LC-MS/MS analysis. Format: ADME, Liver. The conditions noted are these: s9, 25 µM.
Series [32] is described as follows: Drug metabolism in human hepatic S9 fraction assessed as 3-fluoro-N-(4-methylthiazol-2-yl)-5-(6-oxo-1,6-dihydropyrimidin-5-yloxy)benzamide at 1 uM by LC-MS/MS analysis. The conditions noted are these: s9, 1 µM. The class given is ADME, Liver.
The nature of series [33]: Intrinsic clearance in cynomolgus monkey hepatic S9 fraction at 1 uM in presence of NADPH. Format: ADME, tissue-based, Macaca fascicularis, Liver. A digest of the protocol:
as §3

Series [34] in a line: Inhibition of group 3 mGluR (unknown origin). Set-up: species or system Homo sapiens.
The nature of series [35]: Drug metabolism in Sprague-Dawley rat hepatic S9 fraction assessed as 3-fluoro-N-(4-methylthiazol-2-yl)-5-(6-oxo-1,6-dihydropyrimidin-5-yloxy)benzamide at 25 uM by LC-MS/MS analysis. The conditions noted are these: s9, 25 µM. The class given is ADME, Liver.
Series [36] is described as follows: Drug metabolism in human cryopreserved hepatocytes assessed as hydroxylated thiazole metabolite formation at 25 uM by LC-MS/MS analysis in presence of 1-ABT pan-450 inactivator. The class given is ADME, cell-based, Hepatocyte. A digest of the protocol: as §6
Series [37] can be described thus: Inhibition of group 1 mGluR (unknown origin). Set-up: species or system Homo sapiens.
Series [38] has as its system Plasma. Put plainly: Drug metabolism in Sprague-Dawley rat plasma assessed as hydroxylated thiazole metabolite formation at 56.6 mg/kg, ip single dose by LC-MS/MS analysis. Format: ADME, organism-based. Set-up: dose 56.6 mg/kg, route intraperitoneal. The conditions noted are these: in vivo. A digest of the protocol: as §2
Series [39] can be described thus: Drug metabolism in human cryopreserved hepatocytes assessed as 3-fluoro-N-(4-methylthiazol-2-yl)-5-(6-oxo-1,6-dihydropyrimidin-5-yloxy)benzamide at 25 uM by LC-MS/MS analysis. Format: ADME, cell-based, Hepatocyte. A digest of the protocol:
as §6

For `Cc1csc(NC(=O)c2cc(F)cc(Oc3c[nH]c(=O)[nH]c3=O)c2)n1`, the Drug metabolism result was “metabolite_detected” in series [1]; “metabolite_not_detected” in series [2]; “metabolite_detected” in series [3]; “metabolite_detected” in series [5]; “metabolite_detected” in series [6]; “metabolite_not_detected” in [7]. Further, in series [8], the Drug metabolism result is given as “metabolite_detected”. This molecule also showed a Retention_time in series [4] of 12.3 min.

Consider `Cc1csc(NC(=O)c2cc(F)cc(Oc3cncnc3)c2)n1`, for which the CLint at 1 µM in [9] turned out to be 0.96 L/h/kg; in series [10] it was 0.414 L/h/kg; in [12] it was 3.24 L/h/kg; in series [18], 2.04 L/h/kg; in [19], 11.6 L/h/kg; in [22], 0.222 L/h/kg. Besides, the CLint at 1 µM in series [23] is 0.9 L/h/kg; in [24], 5.76 L/h/kg; in series [27], 1.5 L/h/kg; in [33] it was 2.22 L/h/kg. In [11], this molecule displayed a half-life of less than 15 min. For the same molecule, the Drug metabolism entry is given as “metabolite_detected” in [13]; “metabolite_not_detected” in series [14]; “metabolite_detected” in [15]; “metabolite_detected” in series [16]; “metabolite_not_detected” in series [17]; “metabolite_detected” in series [25]. For the same molecule, the Drug metabolism entry is given as “metabolite_not_detected” in series [29]; “metabolite_detected” in [30]; “metabolite_detected” in [31]; “metabolite_detected” in series [32]; “metabolite_detected” in series [35]; “metabolite_not_detected” in [36]. For the same molecule, the Drug metabolism entry in series [38] and in [39] was “metabolite_detected” in each case. Also, the Retention_time in series [4] came out at 14.5 min. For the same molecule, the 50% inhibitory concentration (IC50) in series [20], in [34] and in series [37] was no less than 10 µM throughout. In addition, in series [21], the Vd is 0.81 L/kg. Further, the values for the clearance in series [26] and in series [28] were 1.44 L/h/kg and 2.58 L/h/kg, respectively.
